In ChEMBL document CHEMBL3826876, “Toward the Development of Specific G-Quadruplex Binders: Synthesis, Biophysical, and Biological Studies of New Hydrazone Derivatives” (J Med Chem, 2016):
The source made the active and inactive calls. No cut-off for these calls is given here.

How the values were obtained:
[1] = Induction of G-quadruplex formation in synthetic unfolded telomere 23 DNA assessed as increase in molar ellipticity after 10 mins in absence of metal cation by circular dichroism titration method
Method in brief: (§1)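 CD titration without metal ions: unfolded oligonucleotide 12-15 µM in 50 mM Tris; ligand added in 0.5 equiv steps, spectrum recorded 10 min after each addition at 20 °C, 230-360 nm, 3 scans averaged.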

[2] = Binding affinity to human 5'-FAM/3'-TAMRA labeled telomere 21 parallel G-quadruplex DNA (unknown origin) assessed as change in melting temperature at 4:1 ligand:DNA ratio in presence of 100 mM KCl buffer by FRET assay
Method in brief: (§2)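 FRET melting of FAM/TAMRA-labelled G4 oligos (400 nM, annealed 85 °C 10 min) with ligand at 4 equiv, same buffers as CD (20 mM KCl for c-kit2 and c-myc; 100 mM KCl for telomeric parallel form, annealed at high concentration). Excitation 450-495 nm, emission 515-545 nm, read every 0.5 °C over 30-100 °C; ΔTm by curve fit; duplicate runs averaged.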

[3] = Binding affinity to 5' and 3'-terminal G-tetrads of synthetic MYC22 G14T/G23T double mutant G-quadruplex DNA in presence of 70 mM KCl solution by NMR spectroscopic analysis
Method in brief: (§3)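 1H NMR titration at 25 °C, 700 MHz, water-suppressed 1D spectra; DNA 0.2-0.5 mM strand in H2O/D2O 9:1. Myc22 in 25 mM KH2PO4, 70 mM KCl, 0.2 mM EDTA, pH 7.0; c-kit2 T12/T21 in 5 mM KH2PO4, 20 mM KCl, 0.2 mM EDTA, pH 6.8. Ligand in DMSO-d6 added stepwise into the tube; imino proton shifts followed.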

U2OS [4] = test: Cytotoxicity against human U2OS cells assessed as cell death after 24 hrs by microscopic analysis; assay type: cell-based
[5] = Binding affinity to synthetic c-MYC G-quadruplex DNA assessed as increase in thermal stability at 1:1 to 2:1 ligand:DNA ratio in presence of 20 mM KCl buffer by circular dichroism spectroscopic analysis
Method in brief: (§4)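 CD melting in 5 mM potassium phosphate, 20 mM KCl, 10 µM folded G4, heated 20-100 °C at 1 °C/min; ligand:DNA ratios 1:1, 2:1 and 4:1 compared; Tm from curve fit.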

U2OS [6] = test: Cytotoxicity against human U2OS cells assessed as cell death after 24 hrs by FACS analysis; assay type: cell-based
Homo sapiens = species: Homo sapiens; test: Binding affinity to human 5'-FAM/3'-TAMRA labeled telomere 21 G-quadruplex DNA assessed as increase in melting temperature by FRET assay
Method in brief: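 FRET melting screen in 60 mM potassium cacodylate pH 7.4, labelled probe 400 nM annealed at 85 °C for 10 min; ligands at various concentrations up to 20 µM, diluted from 10 mM DMSO stock via 10 mM HCl. Excitation 450-495 nm, emission 515-545 nm, 30-100 °C in 0.5 °C steps with 30 s hold; ΔTm by curve fitting, triplicate.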

[7] = Binding affinity to synthetic c-MYC G-quadruplex DNA assessed as change in melting temperature at 4 mol equiv in presence of 20 mM KCl buffer by circular dichroism spectroscopic analysis
[8] = Binding affinity to 5'-FAM/3'-TAMRA labeled c-KIT2 G-quadruplex DNA (unknown origin) assessed as change in melting temperature at 4:1 ligand:DNA ratio in presence of 20 mM KCl buffer by FRET assay; method in brief: as §2
[9] = Binding affinity to synthetic telomere 26 G-quadruplex DNA assessed as change in melting temperature at 4 mol equiv in presence of 100 mM KCl buffer by circular dichroism spectroscopic analysis
Method in brief: (§5)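 CD melting, 20-100 °C at 1 °C/min, signal at 264 (parallel), 290 (antiparallel) or 280 nm (duplex). G4 DNA 10 µM or duplex 15 µM, folded by heating at 90 °C 5 min and slow cooling, in 10 mM potassium phosphate (c-kit1, Tel23, Tel26) or lithium phosphate (Tel23-p, ds12) pH 7.0 with 100 mM KCl. Ligand 4 equiv; Tm by curve fit, ΔTm vs DNA alone; duplicate average.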

[10] = Binding affinity to synthetic c-KIT2 G-quadruplex DNA assessed as change in melting temperature at 4 mol equiv in presence of 20 mM KCl buffer by circular dichroism spectroscopic analysis
Method in brief: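 CD melting as for other targets (20-100 °C, 1 °C/min, 10 µM folded G4, ligand 4 equiv), but in 5 mM potassium phosphate with 20 mM KCl; c-kit2 read at 264 nm as parallel G4. ΔTm from fitted Tm, duplicate average.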

[11] = Binding affinity to 5' and 3'-terminal G-tetrads of synthetic c-KIT2 G12T/G21T double mutant parallel G-quadruplex DNA in presence of 20 mM KCl solution by NMR spectroscopic analysis; method in brief: as §3
[12] = Induction of parallel G-quadruplex formation in synthetic unfolded c-KIT1 DNA assessed as increase in molar ellipticity after 10 mins by in absence of metal cation circular dichroism titration method; method in brief: as §1
[13] = Binding affinity to synthetic c-KIT2 G-quadruplex DNA assessed as increase in thermal stability in presence of 20 mM KCl buffer by circular dichroism spectroscopic analysis; method in brief: as §4
[14] = Binding affinity to synthetic telomere 23 parallel G-quadruplex DNA assessed as change in melting temperature at 4 mol equiv in presence of 100 mM KCl buffer by circular dichroism spectroscopic analysis; method in brief: as §5
[15] = Effect on synthetic c-MYC G-quadruplex DNA topology at 4 mol equiv by circular dichroism spectroscopic analysis
Method in brief: (§6)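 CD spectra at 20 °C, 230-360 nm, 3 scans averaged, baseline subtracted; 10 µM G4 or 15 µM duplex in potassium- or lithium-phosphate pH 7.0 buffers with 100 mM KCl (c-kit2, c-myc: 5 mM potassium phosphate, 20 mM KCl); ligand 4 molar equiv added to folded DNA from 6 mM DMSO stock.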

[16] = Cytotoxicity against human HCT116 cells assessed as cell killing after 24 hrs by MTT assay; assay type: functional, cell-based; details: HCT-116, 24 h
Method in brief: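 U2OS and HCT116 in DMEM with 10% FBS, 1% L-glutamine, seeded at 40000 cells/ml; 24 h later exposed for 1 h or 24 h, then drug-free medium 1-2 days. MTT 1 h at 37 °C, DMSO solubilisation, absorbance 595 nm. IC50 by linear regression; two independent experiments in triplicate, mean ± SE.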

[17] = Effect on synthetic telomere 23 parallel G-quadruplex DNA topology at 4 mol equiv by circular dichroism spectroscopic analysis; method in brief: as §6
[18] = Effect on synthetic telomere 23 G-quadruplex DNA topology at 4 mol equiv by circular dichroism spectroscopic analysis; method in brief: as §6
[19] = Induction of parallel G-quadruplex formation in synthetic unfolded c-KIT2 DNA assessed as increase in molar ellipticity after 10 mins in absence of metal cation by circular dichroism titration method; method in brief: as §1
[20] = Effect on synthetic self-complementary DNA 12-mer duplex topology at 4 mol equiv in presence of K+ ions by circular dichroism spectroscopic analysis; method in brief: as §6

Activity [1]: inactive
ΔTm [2]: 7 °C
Activity [3]: Active
Activity [5]: Active
Activity (Homo sapiens): Active
ΔTm [7]: > 20 °C
ΔTm [8]: 15 °C
ΔTm [9]: -3 °C
ΔTm [10]: 9.5 °C
Activity [11]: Active
Activity [12]: inactive
Activity [13]: Dose-dependent effect
ΔTm [14]: 9.1 °C
Activity [15]: inactive
Activity [17]: inactive
Activity [18]: inactive
Activity [19]: inactive
Activity [20]: inactive
SMILES: Br.O=Cc1c(-c2ccccc2)nc2n1ccc1nc(-c3ccccc3)c(/C=N/NC3=NCCN3)n12
Activity (U2OS [4]): Non-toxic
Activity (U2OS [6]): Non-toxic
IC50 [16]: 407 nM
